In ChEMBL document CHEMBL1127750, “Enhancement of iron excretion via monoanionic 3-hydroxypyrid-4-ones” (1994):

Legend:
Rattus norvegicus [1] = assay: The treatment period of compound (microg of Fe/15h) for urinary excretion of Iron after intravenous administration to the rats; format: functional, Urine
In short: (§1)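 Unloaded normal rats, each serving as its own control, housed in metabolic cages. Control day: 1 mL distilled water/200 g body weight iv, urine collected 15 h (5 p.m.–8 a.m.) and analyzed for iron. Next day: chelator 0.2 mmol/kg iv by tail vein under ether anesthesia in 1 mL deionized water, pH about 7 with sodium bicarbonate; urine again collected 15 h for iron.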

Rattus norvegicus [2] = assay: The control period of compound (microg of Fe/15h) for urinary excretion of Iron after peroral administration to the rats; format: functional, Urine
In short: (§2)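 Unloaded normal rats in metabolic cages act as their own controls. Food is withdrawn at 5 p.m. on both days. Control day: 1 mL distilled water po, urine collected until 8 a.m. (15 h), food returned, urine analyzed for iron. Treatment day: chelator 1 mmol/kg po in 1 mL distilled water, then another 15 h urine collection for iron analysis.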

Rattus norvegicus [3] = assay: The control period of compound (microg of Fe/15h) for urinary excretion of Iron after intravenous administration to the rats; format: functional, Urine; in short: as §1
Rattus norvegicus [4] = assay: The treatment period of compound (microg of Fe/15h) for urinary excretion of Iron after peroral administration to the rats; format: functional, Urine; in short: as §2
Rattus norvegicus [5] = assay: The treatment period of compound (microg of Fe/h) for biliary excretion of Iron after intravenous administration to the rats; format: functional, Bile
In short: (§3)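 Normal (untreated) rats under pentobarbital anesthesia, bile duct cannulated with PE-10 tubing. Bile collected 30 min for the control rate, then chelator given 0.2 mmol/kg iv by tail vein in deionized water, pH about 7 with sodium bicarbonate, and bile collected a further 2 h. Bile mass measured and iron determined by atomic absorption spectrometry; rate expressed per hour. Controls received pentobarbital only.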

Rattus norvegicus [6] = assay: The control period of compound (microg of Fe/h) for biliary excretion of Iron after intravenous administration to the rats; format: functional, Bile; in short: as §3

Compound	Treatment period (Rattus norvegicus [1])	Control period (Rattus norvegicus [2])	Control period (Rattus norvegicus [3])	Treatment period (Rattus norvegicus [4])	Treatment period (Rattus norvegicus [5])	Control period (Rattus norvegicus [6])
Cn1cc(O)c(=O)cc1C(=O)O	6830 ng of Fe/15 h	497 ng of Fe/15 h	410 ng of Fe/15 h	6740 ng of Fe/15 h	5.87	0.34
O=C(O)c1cc(=O)c(O)co1					0.46	0.35
O=c1cc(CO)n(CCS(=O)(=O)O)cc1O	2200 ng of Fe/15 h	296 ng of Fe/15 h	504 ng of Fe/15 h	350 ng of Fe/15 h	9.96	0.35
Cc1c(O)c(=O)ccn1C [DEFERIPRONE]	8370 ng of Fe/15 h	400 ng of Fe/15 h	490 ng of Fe/15 h	17400 ng of Fe/15 h	4.78	0.36
O=c1cc(CO)occ1O [KOJIC ACID]					0.28	0.31
